Reference: ChEMBL document CHEMBL1123837, “1-Amino-substituted 4-methyl-5H-pyrido[3',4':4,5]pyrrolo[3,2-c]pyridines: a new class of antineoplastic agents” (J Med Chem, 1987)
pIC50: −log10 of the molar value. Activity calls are given as the source filed them. The rule behind the calls is not given here.

Tests used:
[1] = tested on: L1210; assay: (§1) In vitro cytotoxicity against L1210 cells was determined after 48 hours of incubation; assay type: functional, Mus musculus; details: read-out: ID50 (the source's name)
Procedure, shortened: (§2)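 Exponentially growing L1210 cells were cultured in RPMI 1640 with 2 mM glutamine, penicillin/streptomycin and 10% fetal calf serum, under 5% CO2 at 37 °C. Drugs dissolved in distilled water were added to cells at 0.8 × 10^5 cells/mL for 48 h, then cells were counted. ID50 was estimated by regression of dose-response data, as the mean of two values from two independent experiments.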

[2] = tested on: Mus musculus; assay: In vivo antitumor activity was determined against P388 leukemia cells expressed as treated/control at yhe dose of 2.5-40 mg/kg; IA = Inactive; assay type: functional, organism-based
Procedure, shortened: (§3)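 Following NCI protocols, 10^6 viable P388 leukemia cells were inoculated ip on day 0 into male or female CDF1 hybrid mice, 10 per test group. Compounds in distilled water were given ip (0.1 mL/10 g body weight) at various doses on days 1–5. T/C = median survival day of treated / median survival day of negative controls × 100.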

[3] = tested on: Calf thymus DNA; assay: Binding affinity for DNA by ethidium bromide displacement assay; assay type: nucleic-acid assay; details: Bos taurus
Procedure, shortened: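 Competitive ethidium bromide displacement with calf thymus DNA at 10 µg/mL in 20 mM Na phosphate buffer, 0.1 M NaCl, 1 mM EDTA, pH 7.4. The apparent DNA affinity constant is given in 10^6 M^-1 ± standard deviation, from 6 values across two independent experiments.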

[4] = tested on: Mus musculus; assay: In vivo antitumor activity was determined against P388 leukemia cells expressed as treated/control at the dose of (1.25-20)mg/kg; IA = Inactive; assay type: functional, organism-based; procedure, shortened: as §3
[5] = tested on: Mus musculus; assay: In vivo antitumor activity was determined against P388 leukemia cells expressed as treated/control at the dosae of (2.5-40)mg/kg; IA = Inactive; assay type: functional, organism-based; procedure, shortened: as §3
[6] = tested on: Mus musculus; assay: In vivo antitumor activity was determined against P388 leukemia cells expressed as treated/control at the dose of 20 mg/kg; assay type: functional; procedure, shortened: as §3
[7] = tested on: Mus musculus; assay: In vivo antitumor activity was determined against P388 leukemia cells expressed as treated/control at the dose of 80 mg/kg; assay type: functional; procedure, shortened: as §3
[8] = tested on: Mus musculus; assay: In vivo antitumor activity was determined against P388 leukemia cells expressed as treated/control at the dose of 10 mg/kg; assay type: functional; procedure, shortened: as §3
[9] = tested on: Mus musculus; assay: In vivo antitumor activity was determined against P388 leukemia cells expressed as treated/control at the dose of 40 mg/kg; assay type: functional; procedure, shortened: as §3
[10] = tested on: Mus musculus; assay: In vivo antitumor activity was determined against P388 leukemia cells expressed as treated/control at the dose of (0.30-60)mg/kg; IA = Inactive; assay type: functional, organism-based; procedure, shortened: as §3
[11] = tested on: Mus musculus; assay: In vivo antitumor activity was determined against P388 leukemia cells expressed as treated/control at the dose of (2.5-20)mg/kg(nontoxic at highest dose tested.); IA = Inactive; assay type: functional, organism-based; procedure, shortened: as §3
[12] = tested on: Mus musculus; assay: In vivo antitumor activity was determined against P388 leukemia cells expressed as treated/control at the dose of 40 mg/kg; T = toxic at this dose; assay type: organism-based; set-up: dose 40 mg/kg; procedure, shortened: as §3
[13] = tested on: Mus musculus; assay: In vivo antitumor activity was determined against P388 leukemia cells expressed as treated/control at the dose of (2.5-20)mg/kg; IA = Inactive; assay type: functional, organism-based; procedure, shortened: as §3
[14] = as §1; assay type: cell-based; details: mouse, read-out: ID50; procedure, shortened: as §2
[15] = tested on: Mus musculus; assay: In vivo antitumor activity was determined against P388 leukemia cells expressed as treated/control at the dosage of 10 mg/kg; assay type: functional; procedure, shortened: as §3
[16] = tested on: Mus musculus; assay: In vivo antitumor activity was determined against P388 leukemia cells expressed as treated/control at the dosage of 20 mg/kg; assay type: functional; procedure, shortened: as §3
[17] = tested on: Mus musculus; assay: In vivo antitumor activity was determined against P388 leukemia cells expressed as treated/control at the dosage of 40 mg/kg; assay type: functional; procedure, shortened: as §3
[18] = tested on: Mus musculus; assay: In vivo antitumor activity was determined against P388 leukemia cells expressed as treated/control at the dose of (1.25-40)mg/kg; IA = Inactive; assay type: functional, organism-based; procedure, shortened: as §3

Cc1cnc(NCCCN2CCCCC2)c2c3cnccc3n(C)c12
pIC50 ([1]; Mus musculus, L1210, 48 h): 5.44 | T/C [2]: inactive | K aff [3]: 0.06

CCCN(CCC)CCCNc1[nH]cc(C)c2nc3ccncc3c1-2
pIC50 ([1]; Mus musculus, L1210, 48 h): 5.48 | K aff [3]: 8000 M⁻¹ | T/C [4]: inactive

Cc1cnc(NCCCN2CCCC2)c2c3cnccc3n(C)c12
pIC50 ([1]; Mus musculus, L1210, 48 h): 5.80 | T/C [2]: inactive | K aff [3]: 0.06

CCN(CC)CCCNc1ncc(C)c2c1c1cnccc1n2Cc1ccccc1
pIC50 ([1]; Mus musculus, L1210, 48 h): 5.19 | T/C [5]: inactive | K aff [3]: 2000 M⁻¹

CCNCCCNc1ncc(C)c2c1c1cnccc1n2C
T/C [6]: 145 | pIC50 ([1]; Mus musculus, L1210, 48 h): 5.42 | T/C [7]: 149 | T/C [8]: 127 | K aff [3]: 50000 M⁻¹ | T/C [9]: 138

CCN(CC)CCCN(C)c1[nH]cc(C)c2nc3ccncc3c1-2
pIC50 ([1]; Mus musculus, L1210, 48 h): 3.65 | T/C [10]: inactive | K aff [3]: 6000 M⁻¹

CCCN(CCC)CCCNc1ncc(C)c2c1c1cnccc1n2C
pIC50 ([1]; Mus musculus, L1210, 48 h): 5.07 | T/C [11]: inactive | K aff [3]: 16000 M⁻¹

CCN(CC)CCCNc1[nH]ccc2nc3ccncc3c1-2
T/C [12]: Toxic | T/C [13]: inactive | K aff [3]: 15000 M⁻¹ | CC50 at 48 h [14]: 46 µM

CCN(CC)CCCNc1ncc(C)c2[nH]c3ccncc3c12
T/C [15]: 135 | pIC50 [1]: 6.47 | T/C [16]: 148 | T/C [17]: 155

Cc1c[nH]c(NCCCN2CCOCC2)c2c3cnccc3nc1-2
pIC50 ([1]; Mus musculus, L1210, 48 h): 4.72 | T/C [18]: inactive | K aff [3]: 20000 M⁻¹
